Assay results from different studies.
Compare with care: the assays were run in different laboratories.

`CC(C)=CCC[C@](C)(O[C@@H]1O[C@H](CO)[C@@H](O)[C@H](O)[C@H]1O)[C@H]1CC[C@]2(C)[C@@H]1[C@H](O)C[C@@H]1[C@@]3(C)CC[C@H](O)C(C)(C)[C@@H]3CC[C@]12C` gave a half-life of 14 h (mouse, plasma; oral, 10 mg/kg).
The concentration of `Cc1ncsc1-c1ccc([C@H](CC(=O)NCCOCCOCCOCCOCCOCCC(=O)N2CCC(Nc3cc(C(=O)NC[C@H](O)CN4CCc5ccccc5C4)ncn3)CC2)NC(=O)[C@@H]2C[C@@H](O)CN2C(=O)[C@@H](NC(=O)C2(F)CC2)C(C)(C)C)cc1` is reported as over 200 nM (male Swiss mouse, plasma; intraperitoneal, 50 mg/kg, 8 h, single dose).
`COc1cc(C(=O)c2nc(-c3cccc4[nH]ccc34)c[nH]2)cc(OC)c1OC` has a half-life of 0.95 h (male CD-1 mouse, plasma; intraperitoneal, 15 mg/kg).
With `CC(C)[C@]12O[C@H]1[C@@H]1O[C@]13[C@]1(O[C@H]1C[C@H]1C4=C(CC[C@@]13C)C(=O)OC4)[C@@H]2O` the half-life was 0.16 h (SCID mouse, plasma; intravenous, 0.6 mg/kg).
`Cc1[nH]c(C)c(S(=O)(=O)Nc2ccc(S(F)(F)(F)(F)F)cc2)c1C(=O)N1CCC(F)(F)C1` gave a half-life of 2.64 h (mouse, plasma; intraperitoneal, 40 mg/kg).
The half-life of `CCOC(=O)c1c(NC(=O)CNC(C)C)sc2c1CCCCC2` is reported as 2.06 h (male mouse, brain; intraperitoneal, 100 mg/kg, single dose).
The concentration of `CN(C)C1(CNC(=O)c2ccc3c(c2)CCN3C(=O)c2ccccc2)CCOCC1` is reported as 39 ng/g (male C57BL/6 mouse, brain; intraperitoneal, 50 mg/kg, 2 h).
With `CC(C)CC(=O)OC[C@H]1O[C@@](C#N)(c2ccc3c(N)ncnn23)[C@H](O)[C@@H]1O` the hepatocyte CLint was over 318 µL/min/10⁶ cells (metabolic stability; dog, hepatocytes; 5 µM).
